Measured values pooled from the literature.
Protocols differ between the studies behind these lines.
Target: Activin receptor type-1-like (ACVRL1, Homo sapiens, UniProt P37023)

| SMILES | assay | setting | remaining binding |
| --- | --- | --- | --- |
| NS(=O)(=O)c1cc(NC(=O)C2(c3ccccc3Cl)CC2)ccc1Oc1cccc(Cl)c1 | binding, competition with immobilised ligand | 1 µM | 45% |
| N[C@H]1CCN(c2nccc(-c3cnn4ncccc34)n2)C1 | binding | 1 µM | 97% |
| O=C(c1ccc(Nc2ncc(Cl)c(-c3ccc(Cl)s3)n2)cc1)N1CCC(N2CCCC2)CC1 | binding, competition with immobilised ligand | 1 µM | 100% |
| CN(C)CC#Cc1ccc(OCCCc2sc(N3CCc4cccc(C(=O)Nc5nc6ccccc6s5)c4C3)nc2C(=O)O)c(F)c1 | binding, competition with immobilised ligand | 1 µM | 82% |
| CNC(=O)[C@@H]1CC[C@@H](n2c(-c3ccc4cnccc4c3)nc3ccc(C(=O)NCc4cccc(C(N)=O)c4)cc32)C1 | binding, competition with immobilised ligand | 1 µM | 68% |
| CCOCCn1cc(C(=O)Nc2ccc(-n3nc(-c4cccnc4)cc3C(F)(F)F)cn2)ccc1=O | cell-free assay, competition with immobilised ligand | 1 µM | 100% |
| C[C@@H](c1ccc(-n2cnc3c(N)ncnc32)cc1)N1CCc2nn(C)c(Cc3ccccc3)c2C1=O | binding, competition with immobilised ligand | 0.1 µM | 66% |
| CN(C)c1ncc(F)c(-c2cnn3ncccc23)n1 | binding | 1 µM | 100% |
| Cc1cnc(Nc2ccc(C(=O)N3CCC(N4CCCC4)CC3)cc2)nc1-c1cc2ccccc2s1 | binding, competition with immobilised ligand | 1 µM | 100% |
| Cc1c[nH]c2nccc(Oc3c(F)cc(Nc4cc(Cl)nc(N)n4)cc3F)c12 | cell-free assay, competition with immobilised ligand | 0.1 µM | 100% |
| O=C(Nc1c[nH]nc1C(=O)NC1CCNCC1)c1cc(F)cc(F)c1 | binding, competition with immobilised ligand | 1 µM | 94% |
| COc1cc(-c2cn(C3CCc4c(F)cccc4N(CC(F)(F)F)C3=O)nn2)ccc1-n1cnc(C)c1 (stereo not shown) | cell-free assay, competition with immobilised ligand | 1 µM | 100% |
| F[C@@H]1CCN(c2nccc(-c3cnn4ncccc34)n2)C1 | binding | 1 µM | 88% |
| c1cncc(-c2cccc(Nc3nccc(NC4CCCCC4)n3)c2)c1 | binding, competition with immobilised ligand | 10 µM | 52% |
| CN(C)c1nccc(-c2cnc3ncccn23)n1 | binding | 1 µM | 100% |
| O=C(NCCCN1CCOCC1)c1ccc(Nc2ncc(Cl)c(-c3ccc(Cl)s3)n2)cc1 | binding, competition with immobilised ligand | 1 µM | 100% |
| c1cnn2ncc(-c3ccnc(N4CCC45COC5)n3)c2c1 | binding | 1 µM | 100% |
| COc1cnc(Nc2cccc(S(N)(=O)=O)c2)nc1N1CCN(c2ccccc2)C(=O)C1 | binding, competition with immobilised ligand | 1 µM | 95% |
| CN(CCCC(F)(F)F)c1nccc(-c2cnn3ncccc23)n1 | binding | 1 µM | 68% |
| CCc1ccccc1C(=O)Nc1n[nH]c2c(C)c(F)c(C3C(C#N)=C(C)N(C)C(C)=C3C#N)cc12 | binding, competition with immobilised ligand | 1 µM | 75% |
| CN(C)c1nccc(-c2cnn3ncccc23)n1 | binding | 1 µM | 100% |
| CC1=C(C#N)C(c2ccc3c(c2)c(NC(=O)c2ccccc2C)nn3C)C(C#N)=C(C)N1 | binding, competition with immobilised ligand | 1 µM | 97% |
